≈ marks a conversion by molar mass, not a printed value. Calls of active or inactive are those of the source. The calls are words filed in the database; no cut-off is given here.

For one experiment, the system named is Porphyromonas gingivalis. Nature of the experiment: Antibacterial activity against Porphyromonas gingivalis after 48 hrs by microtiter plate method. Type of experiment: functional. The procedure, abridged:
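Broth microdilution in trypticase soy broth-yeast extract with 0.05% cysteine hydrochloride, menadione (0.02 μg/mL), hemin (5 μg/mL) and 0.02% potassium nitrate. Inoculum 5 × 10^5 CFU/mL; serially diluted test agent, triplicates per concentration. Incubated anaerobically (10% H₂, 5% CO₂, 85% N₂), 37 °C, 48 h. Turbidity read at 650 nm; MIC = lowest concentration keeping absorbance <0.05.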

The subject of a further experiment is Streptococcus mutans. As to the kind of experiment: Antibacterial activity against Streptococcus mutans after 48 hrs by microtiter plate method. It counts as functional. In short, it runs like this: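 Brain-heart infusion broth, inoculum 5 × 10^6 CFU/mL, serial dilutions of test agent in triplicate per concentration, 37 °C for 48 h. Controls were inoculated medium without test agent; blanks were uninoculated medium. Growth read spectrophotometrically at 650 nm; MIC taken as minimum concentration limiting turbidity to <0.05 absorbance.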

Usually MIC stands for the lowest concentration that inhibits growth of the organism. Read a high MIC as weaker potency. Take `C/C(=C\C=C\[C@@H](C)[C@H]1CC[C@@]2(C)[C@@H]3CC[C@H]4C(C)(C)[C@@H](O[C@H]5O[C@@H](CO)[C@H](O)[C@@H](O[C@@H]6O[C@H](CO)[C@@H](O)[C@H](O)[C@H]6O)[C@@H]5O[C@@H]5O[C@H](CO[C@H]6O[C@@H](CO)[C@H](O)[C@@H](O)[C@@H]6O)[C@@H](O)[C@H](O)[C@H]5O[C@@H]5O[C@@H](C)[C@H](O)[C@@H](O)[C@H]5O)CC[C@@]45C[C@@]35CC[C@]12C)C(=O)O`: the results for the MIC against Porphyromonas gingivalis and against Streptococcus mutans were 156 µg/mL (≈ 125 µM) and more than 1250 µg/mL, respectively. The matching figures for `C[C@@H]1O[C@@H](OC(=O)[C@]23CCC(C)(C)C[C@H]2C2=CC[C@@H]4[C@@]5(C)C[C@H](O)[C@H](O[C@@H]6O[C@H](CO)[C@@H](O)[C@H](O)[C@H]6O)[C@@](C)(CO)[C@@H]5[C@H](O)C[C@@]4(C)[C@]2(C)C[C@H]3O)[C@H](O)[C@H](O)[C@H]1O`: 78 µg/mL (≈ 94.1 µM) and more than 1250 µg/mL.

For `COc1cc(O)c2c(=O)c(O)c(-c3ccc(O)cc3)oc2c1`, the outcome in the experiment with Porphyromonas gingivalis was Active. As to `O=c1c(O)c(-c2ccc(O)cc2)oc2cc(O)cc(O)c12`, the result in the experiment on Porphyromonas gingivalis was Active.

Regarding `CC1(C)CC[C@]2(C(=O)O)CC[C@]3(C)C(=CC[C@@H]4[C@@]5(C)CC[C@H](O)C(C)(C)[C@@H]5CC[C@]43C)[C@@H]2C1` [OLEANOLIC_ACID], the minimum inhibitory concentration (MIC) in the experiment on Porphyromonas gingivalis is 625 µg/mL (≈ 1370 µM). On to `N=C(NCCCCCCNC(=N)NC(=N)Nc1ccc(Cl)cc1)NC(=N)Nc1ccc(Cl)cc1` [CHLORHEXIDINE], for which the MIC against Porphyromonas gingivalis and with Streptococcus mutans was 0.312 µg/mL (≈ 0.617 µM) each time.

`O=c1c(O)c(-c2cc(O)c(O)c(O)c2)oc2cc(O)cc(O)c12`: the result in the experiment on Porphyromonas gingivalis was Active. In the case of `CC1(C)CC[C@]2(C(=O)O[C@@H]3O[C@H](CO)[C@@H](O)[C@H](O)[C@H]3O)[C@H](O)C[C@]3(C)C(=CC[C@@H]4[C@@]5(C)C[C@H](O)[C@H](O)C(C)(C)[C@@H]5[C@H](O)C[C@]43C)[C@@H]2C1`, the MIC was 312 µg/mL (≈ 468 µM) in the experiment on Porphyromonas gingivalis and more than 1250 µg/mL with Streptococcus mutans. The like results for `CC(=O)O[C@H]1CC[C@]2(C)[C@H]3CC=C4[C@@H]5CC(C)(C)CC[C@]5(C)CC[C@@]4(C)[C@]3(C)C[C@@H](O)[C@H]2C1(C)C` were, in that order, 78 µg/mL (≈ 161 µM) and more than 1250 µg/mL. For the molecule `CC(=O)O[C@H]1CC[C@]2(C)[C@H]3CC=C4[C@@H]5CC(C)(C)CC[C@]5(C(=O)O)CC[C@@]4(C)[C@]3(C)CC[C@H]2C1(C)C` [ACETYL OLEANOLIC ACID], the MIC against Porphyromonas gingivalis was 39 µg/mL (≈ 78.2 µM); with Streptococcus mutans, more than 1250 µg/mL.

As for `C[C@@H]1O[C@@H](OC(=O)[C@]23CCC(C)(C)C[C@H]2C2=CC[C@@H]4[C@@]5(C)C[C@H](O)[C@H](O[C@@H]6O[C@H](CO)[C@@H](O)[C@H](O)[C@H]6O)C(C)(C)[C@@H]5[C@H](O)C[C@@]4(C)[C@]2(C)C[C@H]3O)[C@H](O)[C@H](O)[C@H]1O`, the figures for the MIC in the experiment with Porphyromonas gingivalis and against Streptococcus mutans were 312 µg/mL (≈ 384 µM) and more than 1250 µg/mL, respectively.

Source of the values: ChEMBL document CHEMBL1144123, “Activity of triterpenoid glycosides from the root bark of Mussaenda macrophylla against two oral pathogens” (1999).
